Shown is part of a subset that was picked to be rich in hits.
NALP3 yeast inh = NALP3 inflammasome inhibitors in reconstituted yeast, primary screen, luminescence, uHTS; 330,000 compounds, 0.39% hits; inhibition, % at 10 µM; Yeast reconstituted NLRP3/ASC/caspase-1, beta-gal luminescence, 24 h;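 active = inhibition of 50% or more; inactive = inhibition below 50%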;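 note: plate controls were induced DMSO wells for no effect and uninduced yeast grown without galactose for full effect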
T cruzi inh = inhibitors of intracellular T. cruzi growth, primary screen, luminescence, NIH3T3 host cells. 300,000 compounds, 1.4% hits. T. cruzi beta-gal in NIH3T3, 90 h. inhibition, % (concentration not given with the values);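 active = mean inhibition across valid replicates above about 55%, limit read from the data; inconclusive = mean below that limit but half or more replicates reach it; inactive = mean below it, under half of replicates reach it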;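 note: signal also drops with host cell toxicity which is not excluded here; 0% = plate median of DMSO wells and 100% = zero luminescence signal; higher percent means less beta-gal luminescence so fewer parasites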
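Assay system: NIH/3T3 fibroblasts plus reporter T. cruzi. Amount: NIH/3T3 cells, 5,000 per well. Buffer or medium: DMEM, 2% fetal bovine serum. Doses: compound pinned at 50 nL/well, DMSO. Schedule: ≥90 h infection period, 3 h prior cell attachment. Signal: luminescent β-galactosidase signal after 60 min lysis. Read-out: parasite load inhibition, %.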
L major viab = Leishmania major promastigote growth inhibition, primary screen | Leishmania major promastigotes, resazurin fluorescence viability | inhibition, % at 10 µM | 200,000 compounds, 9% hits;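 note: promastigotes grown with compound for 44 hours at 28 °C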
NALP1 yeast inh = NALP1 inflammasome inhibitors in reconstituted yeast, colorimetric, S. cerevisiae, triplicate retest; S. cerevisiae NALP1/ASC/caspase-1 growth, X-gal OD620, 72 h; inhibition, % at 10 µM; 280,000 compounds, 0.61% hits; in the data active = inhibition mostly above about 24%, no sharp cut-off; inactive = mostly below about 32%
Calb FLC = C. albicans growth inhibition with fluconazole, primary screen, CaCi-2 strain, Alamar Blue fluorescence | C. albicans CaCi-2 + fluconazole, 48 h | growth inhibition, % (concentration not given with the values) | 300,000 compounds, 0.57% hits | AID 1979, 2009;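 active = growth inhibition above about 58% in most replicates, limit read from the data, passing the limit was not always enough; inconclusive = exactly half the replicates above a set limit; inactive = most replicates below a set limit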;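 note: all wells also contain fluconazole at 8 µg/ml as a sub-toxic cotreatment; 0% = median of DMSO wells and 100% = median of geldanamycin control wells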
PolyA inhibitor = polyadenylation inhibitors in yeast reporter cells, primary screen, luminescence, S. cerevisiae | activity score, % at 12 µM | S. cerevisiae SKY197-pL101 polyadenylation reporter, beta-gal luminescence; efflux-impaired pdr1/pdr3 knockout yeast; score 100 = 6 SD above DMSO | 300,000 compounds, 0.02% hits | AID 1875, 2009;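 active = lowest replicate activity score at least 50, where 100 means six control SD above control mean; inconclusive = lowest score under 50 but half or more replicates reach 50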;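 note: yeast exposed to compound for 9 h at 30 °C; higher score means more reporter readthrough which indicates perturbed polyadenylation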
NALP3 confirm = NALP3 inhibitors retested in yeast, confirmation, luminescence, single concentration; yeast expressing human NALP3; inhibition, % at 10 µM; shares compounds with NALP3 yeast inh; AID 435006, 2010; 1,300 compounds, 81% hits; in the data active = inhibition above about 48%
Casp1-ASC yeast = CASP1-PYCARD signaling inhibition in yeast, confirmatory test, counterassay for NLRP3 inhibitor program, one-dose; shares compounds with NALP3 yeast inh; yeast expressing Caspase-1-ASC, luminescence counter screen; inhibition, % at 10 µM; 1,000 compounds, 66% hits; AID 488784, 2010
NALP3 yeast rt = NALP3 inhibitors in yeast, repeat test, confirmation, luminescence, single concentration, retest. shares compounds with NALP3 yeast inh. yeast expressing human NALP3, luminescence read-out. inhibition, % at 10 µM. 1,000 compounds, 53% hits
Active calls of the source: *; ? = inconclusive; . = not tested or not shown. Cut-off read from the data, not from the text of the source, unless noted: active = inhibition above about 50%; inactive = the rest.

SMILES | NALP3 yeast inh | T cruzi inh | L major viab | NALP1 yeast inh | Calb FLC | PolyA inhibitor | NALP3 confirm | Casp1-ASC yeast | NALP3 yeast rt
CCCNc1nc(C)cc(-c2cc(C(=O)NC3CCCC3)on2)n1 | 63* | -4 | . | 3 | -10 | 5 | 81* | 51* | 34
Cc1cc(C)c(C#N)c(SCc2nc3ccccc3[nH]2)n1 | 54* | -20 | 5 | 16 | 7 | 12 | 44 | 36 | 41
CN(C)CCCN(C(=O)c1ccc(C(=O)c2ccccc2)cc1)c1nc2cc3c(cc2s1)OCO3 | 11 | 34 | . | 24 | -4 | 7 | . | . | .
CC(Oc1cc2oc(=O)c3c(c2cc1Cl)CCC3)C(=O)NCCCN1CCCC1=O (stereo unspecified) | 9 | 4 | . | -10 | -2 | -23 | . | . | .
O=C(Nc1ccc2c(c1)oc1ccccc12)c1cccnc1 | 74* | 8 | 11 | -2 | ? | -17 | 60* | 44 | 40
Cc1ccc(NC(=O)CN(C)C(=O)/C=C/c2ccc3c(c2)OCO3)cc1 | 25 | . | . | . | . | . | . | . | .
CCOc1ccc(NC(=O)c2csc3c2CCCC3)cc1 | 52* | 4 | -6 | 48 | -11 | -1 | 46 | . | .
Nc1ccc2nc(SCc3ccccc3F)sc2c1 | 52* | 23 | . | . | -15 | -5 | 22 | . | .
Clc1ccccc1Cn1nnc2c(Nc3ccccc3)ncnc21 | 62* | . | -6 | -6 | 0 | 5 | 74* | 55* | 57*
O=[N+]([O-])c1ccc(Sc2ccccn2)nc1 | 9 | 3 | . | 34 | 16 | -19 | . | . | .
Cc1cc(C)cc(-n2c(=O)c3ccccc3n(CC(=O)NCC3CCCO3)c2=O)c1 (stereo unspecified) | 1 | 1 | . | 17 | -1 | 18 | . | . | .
Cc1ccc(C)c(NC(=O)CNC(=O)N2CC(=O)Nc3ccccc32)c1 | 11 | -3 | . | 18 | -4 | 14 | . | . | .
COc1c[nH]n(C2CCCCC2)c(=O)c1=O | 57* | -10 | -4 | 18 | -4 | ? | 77* | 59* | 67*
O=C(CSc1nc(COc2ccccc2)nc2ccccc12)NC1CCCC1 | 71* | -13 | 2 | -3 | -1 | -10 | 40 | 67* | 56*
CCn1c(SCC(=O)OC2CCCCC2)nc2ccccc2c1=O | 51* | -2 | 27 | 25 | ? | -14 | 71* | 50* | 49
Cc1ccc(SCCNC(=O)c2ccccc2)cc1 | 45 | 5 | 0 | 8 | 0 | 2 | . | . | .
O=C(Nc1ccccc1)c1cc2ccccc2o1 | 52* | -4 | 3 | 5 | -5 | -18 | 51* | 53* | 53*
Nc1ccc(Oc2cc(N)cc(Oc3ccccc3)c2)cc1 | 50* | -10 | . | 9 | ? | 8 | 64* | 23 | 45
Cn1ncc2c(Nc3ccc(-c4ccccc4)cc3)ncnc21 | 51* | -4 | 8 | 19 | ? | -45 | 52* | 60* | 54*
O=C(CN(C1CCCCC1)S(=O)(=O)c1ccc(F)cc1)Nc1ccc2c(c1)OCO2 | 51* | -4 | 24 | -26 | -19 | -23 | 56* | 45 | 35
CN(C)CCCN(C(=O)c1ccco1)c1nc2c(F)cccc2s1 | -18 | ? | 2 | -5 | -23 | 2 | . | . | .
CN1C/C(=C/c2ccsc2)C(=O)/C(=C/c2ccsc2)C1 | 63* | 56* | 100* | . | 7 | 12 | 56* | 79* | 65*
Oc1c(N=Nc2ccccc2)sc2ccccc12 | 51* | -16 | . | -2 | 0 | 22 | 71* | . | .
O=C(NCc1ccco1)C1Cc2ccccc2CN1S(=O)(=O)c1ccccc1F (stereo unspecified) | -2 | . | -4 | . | . | . | . | . | .
Cc1cc(C(=O)CCl)c(C)n1CCc1ccccc1 | -116 | -20 | 100* | -48 | -27 | -34 | 25 | . | .
SMILES | NALP3 yeast inh | T cruzi inh | L major viab | NALP1 yeast inh | Calb FLC | PolyA inhibitor | NALP3 confirm | Casp1-ASC yeast | NALP3 yeast rt
CC(=O)c1ccc(NC(=S)N2CCCCCC2)cc1 | 6 | -1 | -2 | 3 | 7 | -4 | . | . | .
CCCOc1cc(C)c(S(=O)(=O)N2CCOCC2)cc1C | 57* | -7 | 50 | 37 | -8 | 0 | 52* | . | .
CCCCCCCCn1c(=O)c(C(=O)OC)c(N)c2ccccc21 | 60* | 14 | . | -6 | -5 | -13 | 28 | . | .
CCCSc1ccc([C@H]2N[C@@](C)(C(=O)OC)[C@H]3C(=O)N(C)C(=O)[C@@H]23)cc1 | 51* | -19 | . | . | -17 | 22 | 48 | 16 | 16
Cc1ccc(NC(=O)c2ccc(-n3cncn3)c([N+](=O)[O-])c2)cc1F | 25 | 2 | . | . | 3 | -9 | . | . | .
Clc1ccccc1N=C1NN=C(c2cccs2)CS1 | 52* | 1 | 21 | 12 | -1 | -26 | 71* | 59* | 50
O=C(c1ccccc1Oc1ccc(C(F)(F)F)cc1[N+](=O)[O-])N1CCOCC1 | 22 | -1 | 0 | 18 | -14 | -15 | . | . | .
Cc1ccccc1C(=O)N/N=C/c1ccccn1 | 16 | -11 | -6 | 3 | ? | 19 | . | . | .
O=C(COC(=O)CSc1ccc2ccccc2c1Br)NC1CC1 | 16 | -6 | -5 | 9 | 20 | 11 | . | . | .
CCc1noc(C)c1C(=O)Nc1ccc(F)c(F)c1 | 15 | -21 | . | . | -6 | -2 | . | . | .
COc1ccc(S(=O)(=O)Nc2nc3ccccc3nc2NCC2CCCO2)cc1 (stereo unspecified) | -18 | -3 | . | 3 | 1 | 1 | . | . | .
CCCCCCCCCCS(=O)(=O)N/N=C/c1ccc(O)cc1 | 50* | -13 | -4 | 18 | -57 | 10 | 70* | 44 | 47
O=C(Nc1ccc2c(c1)OCO2)Nc1ccccn1 | 53* | -6 | 3 | 22 | -13 | -5 | 61* | . | .
CC1=NN(c2ccccc2)C(=O)/C1=C/c1cccc(C)c1 | 6 | -4 | . | 12 | 0 | 0 | . | . | .
CC(C)CCCC(C)CCOC(=O)CN1CCCC1 (stereo unspecified) | 11 | -7 | . | -41 | 8 | 10 | . | . | .
Cc1ccc(-c2nc(N)c3c(-c4ccc(C)cc4)nn(C(C)(C)C)c3n2)cc1 | -20 | 5 | 3 | 32 | -5 | -13 | . | . | .
CCC1=C(c2ccc(C)cc2)S(=O)(=O)N=C1N1CCC(C(=O)NCCCN2CCCCC2)CC1 | 30 | 2 | . | 18 | 9 | 19 | . | . | .

Compound activity (PubChem)
